Data published in ChEMBL document CHEMBL1151705, “Novel azalides derived from 16-membered macrolides. Part II: Isolation of the linear 9-formylcarboxylic acid and its sequential macrocyclization with an amino alcohol or an azidoamine” (2008).
In brackets after ≈: the same amount, converted by molar mass.

Key:
Type in all cases: functional
[1] = test system: Streptococcus pyogenes; assay: Antimicrobial activity against Streptococcus pyogenes 2 constitutively expressing ermB after 20 hrs by agar dilution method
Procedure, shortened: (§1)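 Streptococci, H. influenzae and M. catarrhalis were precultured on blood agar plates. Suspensions of about 10⁶ CFU/ml were inoculated onto sensitivity disk agar supplemented with 5% horse blood and incubated at 37 °C for 20 h. MIC was read as the lowest drug concentration with no visible growth.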

[2] = test system: Streptococcus pyogenes; assay: Antimicrobial activity against drug-susceptible Streptococcus pyogenes 1 after 20 hrs by agar dilution method; conditions: Streptococcus pyogenes, 20 h; read-out: MIC; procedure, shortened: as §1
[3] = test system: Haemophilus influenzae; assay: Antimicrobial activity against drug-susceptible Haemophilus influenzae 3 after 20 hrs by agar dilution method; conditions: Haemophilus influenzae, 20 h; read-out: MIC; procedure, shortened: as §1
[4] = test system: Streptococcus pneumoniae; assay: Antimicrobial activity against drug-susceptible Streptococcus pneumoniae DP1 Type1 after 20 hrs by agar dilution method; procedure, shortened: as §1
[5] = test system: Streptococcus pneumoniae; assay: Antimicrobial activity against Streptococcus pneumoniae 8 expressing inducible ermB after 20 hrs by agar dilution method; procedure, shortened: as §1
[6] = test system: Staphylococcus aureus; assay: Antimicrobial activity against drug-susceptible Staphylococcus aureus 3 after 20 hrs by agar dilution method; conditions: Staphylococcus aureus, 20 h; read-out: MIC
Procedure, shortened: (§2)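 Agar dilution MIC. S. aureus seed culture was grown in sensitivity test broth. Cell suspension (about 10⁶ CFU/ml) was inoculated onto sensitivity disk agar with 5% horse blood and incubated at 37 °C for 20 h. MIC was the lowest drug concentration that prevented visible growth.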

[7] = test system: Streptococcus pneumoniae; assay: Antimicrobial activity against Streptococcus pneumoniae 9 expressing mefA after 20 hrs by agar dilution method; conditions: Streptococcus pneumoniae, 20 h; read-out: MIC; procedure, shortened: as §1
[8] = test system: Streptococcus pneumoniae; assay: Antimicrobial activity against Streptococcus pneumoniae 5 constitutively expressing ermB/mefA after 20 hrs by agar dilution method; conditions: Streptococcus pneumoniae, 20 h; read-out: MIC; procedure, shortened: as §1
[9] = test system: Staphylococcus aureus; assay: Antimicrobial activity against Staphylococcus aureus 6 expressing inducible ermB after 20 hrs by agar dilution method; procedure, shortened: as §2
[10] = test system: Moraxella catarrhalis; assay: Antimicrobial activity against drug-susceptible Moraxella catarrhalis 1 after 20 hrs by agar dilution method; conditions: Moraxella catarrhalis, 20 h; read-out: MIC; procedure, shortened: as §1
[11] = test system: Haemophilus influenzae; assay: Antimicrobial activity against drug-susceptible Haemophilus influenzae 2 after 20 hrs by agar dilution method; conditions: Haemophilus influenzae, 20 h; read-out: MIC; procedure, shortened: as §1
[12] = test system: Haemophilus influenzae; assay: Antimicrobial activity against drug-susceptible Haemophilus influenzae 1 after 20 hrs by agar dilution method; conditions: Haemophilus influenzae, 20 h; read-out: MIC; procedure, shortened: as §1
[13] = test system: Streptococcus pneumoniae; assay: Antimicrobial activity against drug-susceptible Streptococcus pneumoniae 2 after 20 hrs by agar dilution method; conditions: Streptococcus pneumoniae, 20 h; read-out: MIC; procedure, shortened: as §1
[14] = test system: Staphylococcus aureus; assay: Antimicrobial activity against Staphylococcus aureus 5 expressing inducible ermB after 20 hrs by agar dilution method; conditions: Staphylococcus aureus, 20 h; read-out: MIC; procedure, shortened: as §2
[15] = test system: Streptococcus pneumoniae; assay: Antimicrobial activity against Streptococcus pneumoniae 10 expressing mefA after 20 hrs by agar dilution method; conditions: Streptococcus pneumoniae, 20 h; read-out: MIC; procedure, shortened: as §1
[16] = test system: Streptococcus pyogenes; assay: Antimicrobial activity against Streptococcus pyogenes 3 expressing mefA after 20 hrs by agar dilution method; conditions: Streptococcus pyogenes, 20 h; read-out: MIC; procedure, shortened: as §1
[17] = test system: Moraxella catarrhalis; assay: Antimicrobial activity against drug-susceptible Moraxella catarrhalis 2 after 20 hrs by agar dilution method; conditions: Moraxella catarrhalis, 20 h; read-out: MIC; procedure, shortened: as §1
[18] = test system: Staphylococcus aureus; assay: Antimicrobial activity against Staphylococcus aureus 4 constitutively expressing ermA after 20 hrs by agar dilution method; procedure, shortened: as §2
[19] = test system: Streptococcus pneumoniae; assay: Antimicrobial activity against Streptococcus pneumoniae 7 expressing inducible ermB after 20 hrs by agar dilution method; procedure, shortened: as §1
[20] = test system: Staphylococcus aureus; assay: Antimicrobial activity against drug-susceptible Staphylococcus aureus 2 after 20 hrs by agar dilution method; conditions: Staphylococcus aureus, 20 h; read-out: MIC; procedure, shortened: as §2
[21] = test system: Streptococcus pneumoniae; assay: Antimicrobial activity against Streptococcus pneumoniae 6 constitutively expressing ermB after 20 hrs by agar dilution method; conditions: Streptococcus pneumoniae, 20 h; read-out: MIC; procedure, shortened: as §1
[22] = test system: Staphylococcus aureus; assay: Antimicrobial activity against drug-susceptible Staphylococcus aureus 209P JC-1 after 20 hrs by agar dilution method; conditions: Staphylococcus aureus, 209P, 20 h; read-out: MIC; procedure, shortened: as §2
[23] = test system: Haemophilus influenzae; assay: Antimicrobial activity against drug-susceptible Haemophilus influenzae 4 after 20 hrs by agar dilution method; conditions: Haemophilus influenzae, 20 h; read-out: MIC; procedure, shortened: as §1
[24] = Streptococcus pneumoniae, 20 h, read-out: MIC

| MIC [1] [µg/mL] | MIC [2] [µg/mL] | MIC [3] [µg/mL] | MIC [6] [µg/mL] | MIC [7] [µg/mL] | MIC [8] [µg/mL] | MIC [9] [µg/mL] | MIC [10] [µg/mL] | MIC [11] [µg/mL] | MIC [12] [µg/mL] | MIC [13] [µg/mL] | MIC [14] [µg/mL] | MIC [15] [µg/mL] | MIC [16] [µg/mL] | MIC [17] [µg/mL] | MIC [18] [µg/mL] | MIC [20] [µg/mL] | MIC [21] [µg/mL] | MIC [22] [µg/mL] | MIC [23] [µg/mL] | Structure (SMILES) | also measured |
| --- | --- | --- | --- | --- | --- | --- | --- | --- | --- | --- | --- | --- | --- | --- | --- | --- | --- | --- | --- | --- | --- |
| > 128 | 0.25 (≈ 0.241 µM) | > 128 | 1 (≈ 0.966 µM) | 0.25 (≈ 0.241 µM) | > 128 | 2 (≈ 1.93 µM) | 1 (≈ 0.966 µM) | 4 (≈ 3.86 µM) | > 128 | 0.25 (≈ 0.241 µM) | 1 (≈ 0.966 µM) | 0.13 (≈ 0.126 µM) | 1 (≈ 0.966 µM) | 2 (≈ 1.93 µM) | > 128 | 2 (≈ 1.93 µM) | > 128 | 0.5 (≈ 0.483 µM) | > 128 | CCOC(=O)[C@H]1[C@H](C)O[C@@H](O[C@H]2[C@H](N(C)C)[C@@H](O)[C@H](O[C@H]3[C@@H](CC=O)C[C@@H](C)[C@@H](OC(C)=O)CN(CCCCc4ccccc4)CCC[C@@H](C)OC(=O)C[C@@H](OC(=O)CC)[C@@H]3OC)O[C@@H]2C)C[C@@]1(C)OC(C)=O | MIC [4, 24]: 0.25 µg/mL (≈ 0.241 µM); MIC [5, 24]: 4 µg/mL (≈ 3.86 µM); MIC [19, 24]: 4 µg/mL (≈ 3.86 µM) |
| > 128 | 2 (≈ 1.99 µM) | > 128 | 4 (≈ 3.97 µM) | 2 (≈ 1.99 µM) | > 128 | 8 (≈ 7.94 µM) | 8 (≈ 7.94 µM) | > 128 | > 128 | 2 (≈ 1.99 µM) | 4 (≈ 3.97 µM) | 2 (≈ 1.99 µM) | 4 (≈ 3.97 µM) | > 128 | > 128 | > 128 | > 128 | 4 (≈ 3.97 µM) | > 128 | CCOC(=O)[C@H]1[C@H](C)O[C@@H](O[C@H]2[C@H](N(C)C)[C@@H](O)[C@H](O[C@H]3[C@@H](CC=O)C[C@@H](C)[C@@H](OC(C)=O)CN(CCCCc4ccccc4)C[C@@H](C)OC(=O)C[C@@H](OC(=O)CC)[C@@H]3OC)O[C@@H]2C)C[C@@]1(C)OC(C)=O | MIC [4, 24]: 1 µg/mL (≈ 0.993 µM); MIC [5, 24]: > 128 µg/mL; MIC [19, 24]: > 128 µg/mL |
| > 128 | 0.06 (≈ 0.0613 µM) | 4 (≈ 4.09 µM) | 0.25 (≈ 0.256 µM) | 0.25 (≈ 0.256 µM) | > 128 | 0.5 (≈ 0.511 µM) | 0.13 (≈ 0.133 µM) | 1 (≈ 1.02 µM) | 16 (≈ 16.4 µM) | 0.13 (≈ 0.133 µM) | 0.25 (≈ 0.256 µM) | 0.25 (≈ 0.256 µM) | 0.25 (≈ 0.256 µM) | 0.13 (≈ 0.133 µM) | > 128 | 1 (≈ 1.02 µM) | > 128 | 0.25 (≈ 0.256 µM) | 4 (≈ 4.09 µM) | CCOC(=O)[C@H]1[C@H](C)O[C@@H](O[C@H]2[C@H](N(C)C)[C@@H](O)[C@H](O[C@H]3[C@@H](CC=O)C[C@@H](C)[C@@H](O)CN(CCCCc4ccccc4)CCC(C)NC(=O)C[C@@H](OC(=O)CC)[C@@H]3OC)O[C@@H]2C)C[C@@]1(C)OC(C)=O (stereo in doubt; form 1) | MIC [4]: 0.06 µg/mL (≈ 0.0613 µM); MIC [5]: 128 µg/mL (≈ 131 µM); MIC [19]: 128 µg/mL (≈ 131 µM) |
| > 128 | 16 (≈ 21.1 µM) | 64 (≈ 84.3 µM) | 64 (≈ 84.3 µM) | 32 (≈ 42.2 µM) | > 128 | 64 (≈ 84.3 µM) | 8 (≈ 10.5 µM) | 8 (≈ 10.5 µM) | 64 (≈ 84.3 µM) | 16 (≈ 21.1 µM) | 64 (≈ 84.3 µM) | 32 (≈ 42.2 µM) | 128 (≈ 169 µM) | 8 (≈ 10.5 µM) | > 128 | 32 (≈ 42.2 µM) | > 128 | 64 (≈ 84.3 µM) | 128 (≈ 169 µM) | CCC(=O)O[C@@H]1CC(=O)NCCCN(CCCc2ccnc3ccccc23)C[C@H](O)[C@H](C)C[C@H](CC=O)[C@H](O[C@@H]2O[C@H](C)[C@@H](O)[C@H](N(C)C)[C@H]2O)[C@H]1OC | MIC [4, 24]: 16 µg/mL (≈ 21.1 µM); MIC [5, 24]: > 128 µg/mL; MIC [19, 24]: > 128 µg/mL |
| > 128 | 0.5 (≈ 0.497 µM) | > 128 | 1 (≈ 0.994 µM) | 0.5 (≈ 0.497 µM) | > 128 | 1 (≈ 0.994 µM) | 1 (≈ 0.994 µM) | 8 (≈ 7.95 µM) | > 128 | 0.5 (≈ 0.497 µM) | 0.5 (≈ 0.497 µM) | 0.5 (≈ 0.497 µM) | 2 (≈ 1.99 µM) | 2 (≈ 1.99 µM) | > 128 | 2 (≈ 1.99 µM) | > 128 | 1 (≈ 0.994 µM) | 16 (≈ 15.9 µM) | CCOC(=O)[C@H]1[C@H](C)O[C@@H](O[C@H]2[C@H](N(C)C)[C@@H](O)[C@H](O[C@H]3[C@@H](CC=O)C[C@@H](C)[C@@H](OC(C)=O)CN(C)CCN(CCCCc4ccccc4)C(=O)C[C@@H](OC(=O)CC)[C@@H]3OC)O[C@@H]2C)C[C@@]1(C)OC(C)=O | MIC [4, 24]: 0.13 µg/mL (≈ 0.129 µM); MIC [5, 24]: 16 µg/mL (≈ 15.9 µM); MIC [19, 24]: 16 µg/mL (≈ 15.9 µM) |
